High-throughput results (PubChem BioAssay)
proKLK7 act: activates the human kallikrein-7 zymogen; P49862; actives 0.9% (n = 370,000); purified proKLK7, EDANS-DABCYL substrate fluorescence; 100% is mature enzyme control, 0% vehicle; activation, % at 7 µM;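 active = activation above the mean of all tested compounds plus 3 SD, computed per campaign excluding outliers beyond control limits, cut at about 13% in these data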
DDE Tn7 FP inh: disrupts Tn7 cyclic peptide binding to fibrin D-Dimer-E complex; P02675; FP displacement of FITC-Tn7 peptide from fibrin DD(E); 0% = median of compound wells per plate; inhibition, % at 8.3 µM; actives 0.13% (n = 370,000); AID 720508;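 active = inhibition above the mean of compounds falling within the control limits plus 3 SD of them, cut at about 14% in these data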;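 note: 0% = plate median of compound wells and 100% = 10 µM Aha-Tn7 peptide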
Target sequence (P02675 whole entry, looked up): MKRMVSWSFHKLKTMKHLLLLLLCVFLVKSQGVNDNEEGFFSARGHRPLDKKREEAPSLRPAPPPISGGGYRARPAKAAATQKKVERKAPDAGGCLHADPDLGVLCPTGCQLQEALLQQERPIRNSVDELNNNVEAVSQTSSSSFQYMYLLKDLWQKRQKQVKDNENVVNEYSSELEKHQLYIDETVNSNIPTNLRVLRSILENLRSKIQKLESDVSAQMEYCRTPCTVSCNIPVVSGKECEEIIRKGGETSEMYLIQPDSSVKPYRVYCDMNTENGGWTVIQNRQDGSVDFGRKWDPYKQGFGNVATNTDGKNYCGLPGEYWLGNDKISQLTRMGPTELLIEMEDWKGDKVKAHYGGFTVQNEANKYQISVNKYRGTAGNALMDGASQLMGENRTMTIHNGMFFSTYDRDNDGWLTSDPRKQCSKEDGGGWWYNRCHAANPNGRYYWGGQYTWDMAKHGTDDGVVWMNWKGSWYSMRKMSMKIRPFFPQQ
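Assay system: Human clot-derived fibrin DD(E) complex | Buffer or medium: Tris/NaCl/CaCl2 buffer, pH 7.8 | Repeats: One replicate per compound | Benchmarks: Aha-Tn7 high control | Measure: % inhibition scaled between sample-field median and high-control FP | Schedule: 10 min plus 3 h, room temperature | Signal: Fluorescence polarization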
MT1-MMP act inh: blocks activation of human MT1-MMP; P50281; HT1080 RFP-PRO-GFP cells, GFP/RFP ratio fluorescence, overnight; percent of plate control window, DMSO zero; GFP/RFP ratio change, % at 20 µM; actives 0.061% (n = 360,000); AID 651647;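 active = GFP/RFP ratio change of at least 30% with cell ATP level not reduced by more than half and red fluorescence within 50% of control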
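Assay system: HT1080 RFP-PRO-GFP cells. Benchmarks: DMSO vehicle wells and RFP-L50D-GFP reporter cell wells. Times: overnight cell settling, then overnight compound exposure, 37 °C, 5% CO2. Compound: 20 µM single dose, 1% DMSO. Read-out basis: GFP/RFP fluorescence ratio.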
SKN-1 block: C. elegans SKN-1 inhibition. C. elegans VP596 Pgst-4::GFP/RFP ratio, acrylamide-induced, 24 h. inhibition, % at 21.8 µM. actives 0.49% (n = 360,000). AID 624304;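 active = interference check ratio from 0.5 to 1.5 plus GFP to RFP signal ratio inhibition reaching or exceeding a fixed threshold, cut at about 30% in these data, passing the limit was not always enough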
Neddyl block: blocks human cullin neddylation | AID 651699 | actives 0.58% (n = 360,000) | calls only at 25 µM | TR-FRET cullin neddylation, biochemical; in the data active = inhibition above about 36%
DDE Tn6 FP inh: disrupts Tn6 cyclic peptide binding to fibrin D-Dimer-E complex; inhibition, % at 8.3 µM; P02675; actives 0.21% (n = 370,000); Fibrin DD(E) TRITC-Tn6 fluorescence polarization displacement;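 active = inhibition above a per-campaign cutoff: mean of compounds within control limits plus 3 SD, cut at about 15% in these data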;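 note: 0% = median of all compound wells on the plate and 100% = blocking peptide control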
KLK7 act conf: confirmation of human kallikrein-7 zymogen activators; shares compounds with proKLK7 act; purified proKLK7, EDANS-DABCYL substrate fluorescence; scaled: vehicle 0, mature enzyme 100; activation, % at 7 µM; actives 68% (n = 3,200); AID 686949;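 active = activation, as change over the incubation, above the mean of all tested compounds plus 3 SD, cut at about 13% in these data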
EDANS-DABCYL int: optically interferes with EDANS-DABCYL signal, flagging KLK7 hits; shares compounds with proKLK7 act; EDANS-DABCYL substrate fluorescence interference, no enzyme, 4 h; solvent 0%, active enzyme control 100%; activation, % at 7 µM; actives 80% (n = 3,200); AID 686952;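 active = activation above the all-compound mean plus 3 SD, ignoring values outside control-based bounds, cut at about 4.8% in these data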;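 note: value is the 4 h activation minus the activation read at time zero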
Starred values were filed as active, the others as inactive; i = inactive; / = no result shown. A selection: hits, their analogues and other compounds. The true share with any hit is near 2.2%.

SMILES | proKLK7 act | DDE Tn7 FP inh | MT1-MMP act inh | SKN-1 block | Neddyl block | DDE Tn6 FP inh | KLK7 act conf | EDANS-DABCYL int
CCc1cc2c(s1)N(CC(=O)OC)C(=O)CN=C2c1ccccc1OC | 1 | -5 | 2 | 4 | i | 3 | / | /
c1ccc2oc(-c3ccc4c(c3)CNCc3cnnn3-4)cc2c1 | 22* | 9 | 8 | 11 | / | 3 | 19* | 19*
O=C(c1cc(-c2ccccc2)nc2ccccc12)N1CCC2(CC1)OCCO2 | -1 | 3 | -5 | -14 | i | 2 | / | /
Cc1nccc2c1[nH]c1ccccc12 | 36* | -5 | -3 | 21 | / | -7 | 32* | 36*
CCCCCCn1c(=O)c(C(=O)Nc2ncccc2O)c(O)c2ccccc21 | 0 | -1 | 5 | -11 | i | -1 | / | /
C[C@]12CCC3C(CC[C@H]4CC(=O)CC[C@]34C)C1CCC2=O (some centres not stated) | 0 | -1 | 8 | 13 | i | 3 | / | /
Cc1c2ccncc2c(C)c2c1[nH]c1ccccc12 | / | / | -56 | 0 | / | / | / | /
COc1ccc(CC2c3cc(OC)c(OC)cc3CCN2C)cc1OC (configuration not stated) | 12 | 0 | -4 | -15 | i | -5 | / | /
Cc1cc(=O)oc2cc(OCC(=O)N3CCN(C(C)c4ccccc4)CC3)c(Cl)cc12 (configuration not stated) | 38* | -7 | -7 | -6 | / | -4 | 63* | 75*
COc1cc2c(cc1OC)CC[N+](C)=C2 | 43* | -3 | 4 | 6 | / | 3 | 58* | 53*
CCc1ccc(CNCCc2ccc(F)cc2)cc1 | 0 | 1 | 7 | 15 | i | 3 | / | /
CCOC(=O)c1c(N)n(CCN2CCCCC2)c2nc3ccccc3nc12 | 154* | 9 | 2 | 6 | / | -5 | 29* | 17*
COCCNC(=O)c1c(N)n(Cc2ccco2)c2nc3ccccc3nc12 | 27* | -7 | -61 | 4 | / | -7 | -17 | -65
COc1ccc(-c2cc(=NCCCCCC(=O)O)c3cc(C)ccc3o2)cc1 | 105* | 4 | 5 | -13 | i | 3 | 64* | 72*
O=C(c1cccn2c(=O)c3cc(Cl)ccc3nc12)N1CCC2(CC1)OCCO2 | 14* | 7 | 2 | 3 | / | -1 | 58* | 73*
Cc1c(-c2cccc(Cl)c2)nc2ccccc2c1C(=O)N1CCC2(CC1)OCCO2 | 0 | -1 | -3 | -6 | i | 3 | / | /
CN(c1ccc(O)cc1)c1ccc([N+](=O)[O-])c2nonc12 | 0 | 1 | 0 | 7 | i | -1 | / | /
CCc1nccc2c1[nH]c1ccccc12 | 46* | 5 | 0 | -2 | / | 2 | 47* | 46*
O=C1NC(=O)C(=Cc2cc3c(cc2[N+](=O)[O-])OCO3)C(=O)N1 | 15* | -4 | -7 | -6 | i | 0 | 6 | 7.9*
Cc1cccc(N2CCc3c2nc2ccccc2c3N)c1 | 22* | 2 | 0 | 10 | i | 2 | -27 | -22
CC(C(=O)c1ccc2ccccc2c1)N1CCCCC1 (configuration not stated) | 32* | 8 | 0 | -4 | / | 7 | -2 | 1
c1ccc(CNCCc2c[nH]c3ccccc23)cc1 | -1 | 5 | -4 | -8 | i | -3 | / | /
